This is a sample that favours compounds with a hit; in the whole collection about 3.8% have one here.
MrgX1 agonist – agonists of human MrgX1 receptor, primary screen, HEK293 cells, Fluo-4 calcium flux | Mas-related G-protein coupled receptor member X1 (Homo sapiens), Q96LB2 | actives 0.44% (n = 310,000) | Fluo-4 calcium fluorescence, agonist mode; hits give high values | B-score at 10 µM | AID 588627, 2011;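 active = calcium response B-score plate-corrected fluorescence ratio at least 3 library SD, with starting fluorescence B-score inside 5 SD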
Target sequence (Q96LB2 whole entry, looked up): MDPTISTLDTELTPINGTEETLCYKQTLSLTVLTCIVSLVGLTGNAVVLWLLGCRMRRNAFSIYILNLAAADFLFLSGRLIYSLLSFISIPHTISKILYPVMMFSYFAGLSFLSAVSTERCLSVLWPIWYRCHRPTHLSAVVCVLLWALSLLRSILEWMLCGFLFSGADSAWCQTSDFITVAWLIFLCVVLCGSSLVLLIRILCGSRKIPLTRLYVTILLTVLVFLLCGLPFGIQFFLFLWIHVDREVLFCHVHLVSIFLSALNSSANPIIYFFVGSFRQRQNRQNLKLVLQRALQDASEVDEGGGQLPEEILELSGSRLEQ
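Material: HEK293 cells stably expressing human MrgX1 receptor | Quantity: 15,000 cells per well | Times: Cells plated overnight, dye loaded 0.5 h 37 °C, 0.5 h room temperature | Measured by: Kinetic Fluo-4 NW fluorescence of intracellular calcium | Control set: Positive and negative controls per plate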
RGS4 inh – RGS4 inhibitors, primary screen, cell-based, HEK293 M3R inducible RGS4, calcium flux. Fluo-4 calcium flux; hits give high values; triggered by carbachol at its EC20. B-score at 10 µM. actives 0.45% (n = 310,000);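 active = B-score, a plate-corrected calcium signal, over three deviations above library mean, with baseline fluorescence within five deviations of library mean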;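 also: RGS4 expression induced by doxycycline in cells with stable M3 receptor; B-score is computed from the integrated fluorescence ratio over baseline after carbachol; higher B-score means a larger calcium signal and so more RGS4 inhibition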
Target sequence (P49798 whole entry, looked up): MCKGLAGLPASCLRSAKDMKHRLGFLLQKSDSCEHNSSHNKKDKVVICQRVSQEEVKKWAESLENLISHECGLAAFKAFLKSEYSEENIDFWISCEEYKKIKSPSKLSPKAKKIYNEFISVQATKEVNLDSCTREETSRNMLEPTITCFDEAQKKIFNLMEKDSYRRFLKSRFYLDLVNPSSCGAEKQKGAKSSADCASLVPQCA
RGS4 act – RGS4 potentiators or activators, primary screen, cell-based, HEK293 M3R inducible RGS4, calcium flux; carbachol calcium flux Fluo4; hits give low values; B-score at 10 µM; actives 0.92% (n = 310,000); AID 463111, 2010;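 active = B-score of the integrated calcium signal more than 4 SD below the library mean, with starting fluorescence not abnormally high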;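 also: negative B-score means reduced calcium response which marks RGS4 activation or potentiation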
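Reagent: ECmax carbachol challenge; Test system: M3R-expressing HEK293 line, RGS4 induced by doxycycline; Schedule: overnight RGS4 induction, 30 min dye load 37 °C, 20 min compound RT; Detection: calcium dye Fluo4 fluorescence; Read-out: Agonist-evoked peak-minus-minimum fluorescence over baseline, integrated ratio, B score.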
Lipid droplet – inhibitors of hepatocyte lipid droplet formation, primary screen, imaging, high-throughput imaging, BODIPY stain; AML12 mouse hepatocytes, oleate lipid droplets; inhibition, % at 6.5 µM; actives 0.4% (n = 240,000);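 active = lipid droplet intensity inhibited by at least 50%, with more than 500 cells counted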
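Assay system: AML12 hepatocytes (mouse) / Also added: 100 µM oleic acid challenge / Times: overnight treatment with compound plus oleate / Detection: high-content imaging of BODIPY-stained droplets and DAPI nuclei / Evaluation: % inhibition of lipid droplet signal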
MrgX1 antag – antagonists of human MrgX1 receptor, primary screen, HEK293 cells, Fluo-4 calcium flux. Mas-related G-protein coupled receptor member X1 (Homo sapiens), Q96LB2. BAM8-22 antagonism; hits give low values. B-score at 10 µM. actives 1.3% (n = 310,000). AID 588676, 2011;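 active = calcium-response B-score plate-corrected more than 3 library SD below zero, starting fluorescence within 5 deviations, no agonist response on first addition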;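 also: peak minus trough fluorescence over baseline after final BAM8-22 challenge near maximal dose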
MrgX1 allo act – positive allosteric modulators of MrgX1, primary screen, HEK293 cells, Fluo-4 calcium flux | FDSS; hits give high values | B-score at 10 µM | actives 0.63% (n = 310,000) | Mas-related G-protein coupled receptor member X1 (Homo sapiens), Q96LB2 | AID 588675, 2011;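 active = plate-corrected calcium response at least 3 library SD above typical, normal starting fluorescence, not activating the receptor alone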;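 also: compound read alongside a low EC10 to EC30 dose of BAM8-22 agonist; peak minus trough fluorescence over baseline measured at the second addition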
RGS4 inh valid – enhanced carbachol calcium response, M3R/RGS4 cells, RGS4 inhibitor project, cell-based, validation screen, HEK293 M3R/RGS4, calcium flux. shares compounds with RGS4 inh. carbachol calcium Fluo-4 fluorescence; carbachol added at its EC20; 0 = buffer wells, 100 = carbachol control. calcium response, % at 10 µM. actives 65% (n = 1,700);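 active = duplicate-averaged calcium response above the buffer-only control mean plus 5 SD of those controls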;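 also: integrated fluorescence ratio F max minus min over baseline F0; higher response in RGS4-induced cells means RGS4 inhibition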
M3R Ca ctr – carbachol calcium response in non-induced M3R cells, confirmation, counter-screen for RGS4 inhibitor project, cell-based, HEK293 M3R; shares compounds with RGS4 inh; carbachol calcium Fluo-4; submaximal (EC20) carbachol stimulus; buffer wells 0%, carbachol control wells 100%; activity (percent), % at 10 µM; actives 20% (n = 1,900); AID 493000, 2010; call rule not given here;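 also: RGS4 induction absent so cells express M3R without RGS4; higher means more calcium signal and flags a non-specific hit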
RGS4 inh ctr2 – second counter-screen for RGS4 inhibitors: non-induced cells without carbachol. shares compounds with RGS4 inh. HEK293 M3R/RGS4 non-induced, Fluo-4 calcium, no carbachol; normalised: buffer wells 0%, carbachol wells 100%. calcium response (agonist-mode artifact), % at 10 µM. actives 22% (n = 1,900). AID 493001;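 active = duplicate-averaged calcium rise in uninduced cells above buffer wells' mean plus 5 SD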
* hit, by the source's call; i = inactive; · = no result shown.

SMILES | MrgX1 agonist | RGS4 inh | RGS4 act | Lipid droplet | MrgX1 antag | MrgX1 allo act | RGS4 inh valid | M3R Ca ctr | RGS4 inh ctr2
O=C1CC(=C2c3ccccc3-c3ccccc32)C(=O)N1CCN1CCN(c2cccc(Cl)c2)CC1 | i | i | i | · | i | i | · | · | ·
CC(C)=CCC12Oc3cc(O)ccc3C1(O)Oc1cc(O)c([C@H]3C=C(C)CC(c4ccc(O)cc4O)[C@H]3C(=O)c3ccc(O)cc3O)c(O)c1C2=O (stereo partly drawn) | i | 15* | i | · | i | i | 24%* | i | i
CCOc1ccc(CCNC(=O)c2cccc(S(=O)(=O)N3CCCC3)c2)cc1OCC | i | i | i | · | i | i | · | · | ·
CCOC(=O)C(CN1CCCC1)c1ccccc1 (stereo not drawn) | i | i | i | · | i | i | · | · | ·
Cc1ccc(/C=C/C(=O)NCCc2cccc(Cl)c2)o1 | i | 6.9* | i | -23 | i | i | 24%* | i | i
COc1ccc(CN2CCOCC2)cc1 | i | i | i | 0 | i | i | · | · | ·
COc1cc(OC)c(N(C)C(=O)c2cc3c(s2)-c2ccccc2S(=O)(=O)C3)cc1Cl | i | 17* | i | · | i | i | 28%* | 50%* | i
COc1cc(/C=C2/C(=O)ON=C2c2ccccc2)ccc1O | 28* | 11* | i | 3 | i | i | 38%* | i | 97%*
C=CCOc1ccc(/C=C2/C(=O)ON=C2C)cc1OC | i | 9.4* | i | -12 | i | i | 18%* | i | 16%*
NC1=NC2(CCC(c3ccccc3)CC2)n2c(nc3ccccc32)N1 (stereo not drawn) | i | 5.2* | i | 19 | i | i | 58%* | i | i
COc1ccc(C2C3=C(CCCC3=O)NC3=C2C(=O)c2ccccc23)cc1 (stereo not drawn) | i | 11* | i | 6 | i | i | i | i | i
Cc1ccccc1-n1c(SCC(=O)N/N=C/c2sccc2C)nc2ccccc2c1=O | i | 5.5* | i | 18 | i | i | i | i | i
COc1ccc(/C=N/N=C/c2ccc(OC)c(OC)c2)cc1OC | i | i | i | -4 | i | i | · | · | ·
Cc1cc(N2CCCCCC2)n2nc(C)c(-c3ccccc3)c2n1 | i | i | i | 9 | i | i | · | · | ·
O=[N+]([O-])c1cccc(S(=O)(=O)NCCCn2ccnc2)c1 | i | i | i | 2 | i | i | · | · | ·
COc1ccc(NC(=O)CSc2nnc3n2CCCCC3)cc1 | i | i | i | 1 | i | i | · | · | ·
C=CC[C@@H]1C=C(C)C[C@H](C)C[C@H](OC)[C@H]2O[C@@](O)(C(=O)C(=O)N3CCCC[C@H]3C(=O)O[C@H](/C(C)=C/[C@@H]3CC[C@@H](O)[C@H](OC)C3)[C@H](C)[C@@H](O)CC1=O)[C@H](C)C[C@@H]2OC | i | i | i | · | i | i | · | · | ·
CCN(CC)CCn1c2c(c(SCC(=O)NCc3ccccc3)nc1=O)CCC2 | i | i | i | · | i | i | · | · | ·
Cc1ccc(Nc2c(-c3ccc(C)o3)nc3ncccn23)cc1 | i | i | i | -34 | i | i | · | · | ·
COc1ccc(C)cc1S(=O)(=O)N1CCCC(C(=O)N2CCOCC2)C1 (stereo not drawn) | i | i | i | 1 | i | i | i | i | i
O=C(CNC(=O)c1ccc(S(=O)(=O)N2CCCC2)cc1)N/N=C/c1ccco1 | i | i | i | -20 | i | i | · | · | ·
O=C(NCCN1C(=O)S/C(=C\c2cccs2)C1=O)c1ccc(=O)[nH]c1 | i | i | i | 7 | i | i | · | · | ·
O=S(=O)(Nc1ccc(-c2csc(-c3ccccc3)n2)cc1)c1ccc(F)cc1 | i | i | i | 5 | i | i | · | · | ·
COc1ccc(C(=O)/C(=C\c2ccco2)N2C=CC=CC2=C(C#N)C#N)cc1 | i | 25* | i | · | i | i | 37%* | i | 20%*
Cc1c(C(=O)C(=O)NCc2cccs2)c2ccccc2n1C | i | i | i | -5 | i | i | · | · | ·
SMILES | MrgX1 agonist | RGS4 inh | RGS4 act | Lipid droplet | MrgX1 antag | MrgX1 allo act | RGS4 inh valid | M3R Ca ctr | RGS4 inh ctr2
COc1ccc2nc(-c3ccco3)c(-c3ccco3)nc2c1 | i | 5.8* | i | 23 | i | i | i | i | 32%*
CC(C)(C)C1CCc2nc(NC(=O)Cc3cn4ccsc4n3)sc2C1 (stereo not drawn) | i | 7.1* | i | 3 | i | i | 16%* | i | i
CC(C)Cn1c(=O)c(C(=O)Nc2cnccn2)c(O)c2ccccc21 | i | i | i | 1 | i | i | · | · | ·
Cc1ccc(-c2nnc(SCC(=O)N(CC(C)C)c3c(N)n(Cc4ccccc4)c(=O)[nH]c3=O)n2N)cc1 | i | i | i | 0 | i | i | · | · | ·
CSCCCNC(=S)Nc1cccc(S(=O)(=O)NC2=NCCC2)c1 | i | i | i | 9 | i | i | · | · | ·
Cc1cc(N2CCN(c3ccccc3)CC2)nc(-c2ccccc2)n1 | i | i | i | 1 | i | i | · | · | ·
COc1ccc(C2=Nn3c(nnc3C3CCCCC3)SC2)cc1OC | i | 11* | i | 20 | i | i | 22%* | 49%* | i
CCC1(C)Cc2ccccc2-c2nc(NCCO)[nH]c(=O)c21 (stereo not drawn) | i | 8* | i | 3 | i | i | 20%* | i | i
CC(=O)Nc1ccc(NC(=O)c2ccc(CN3CCc4ccccc4C3)cc2)cc1 | i | i | i | 4 | i | i | · | · | ·

High-throughput results as filed in PubChem BioAssay.
